Experimental data taken from ChEMBL document CHEMBL1909525, “Synthesis and anticonvulsant activity of novel 2,6-diketopiperazine derivatives. Part 1: perhydropyrrole[1,2-a]pyrazines” (Eur J Med Chem, 2011).
Activity calls are given as the source filed them. The rule behind the calls is not given here.

Assays:
Mus musculus [1] = assay: Anticonvulsant activity in albino Carworth Farms No.1 mouse assessed as protection against electric-current for 3 secs-induced seizure at 100 mg/kg, ip after 2 hrs by 6Hz minimal clonic seizure test; type: functional, organism-based; design: dose 100 mg/kg
In short: (§1)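 6 Hz psychomotor seizure test in mice. Compound given i.p. as a suspension in 0.5% methylcellulose. Corneal stimulation at 32 mA, 0.2-ms monopolar rectangular pulses at 6 Hz for 3 s, from a constant-current device. Tests run 0.25–4 h after dosing. A mouse counted as protected if it resumed normal exploratory behaviour within 10 s; scored as protected/tested.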

Rattus norvegicus [2] = assay: Toxicity in albino Sprague-Dawley rat pilocarpine-induced status epilepticus model assessed as change in body weight in protected rat at 130 mg/kg, ip measured after 24 hrs of time from first stage 3 seizures; type: organism-based; design: dose 130 mg/kg, route intraperitoneal; conditions: in vivo
In short: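 Male albino Sprague-Dawley rats (150–180 g) received compound i.p., then a pilocarpine challenge immediately (0 min) or 30 min after treatment. The outcome was protection or no protection from seizures, scored as number protected/number tested. Average body weight change (g) ± S.E.M. was reported separately for protected and non-protected rats.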

Rattus norvegicus [3] = assay: Anticonvulsant activity in albino Sprague-Dawley rat assessed as protection against pilocarpine-induced status epilepticus at 130 mg/kg, ip measured after time from first stage 3 seizures; type: functional, organism-based; design: dose 130 mg/kg
In short: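 Male albino Sprague-Dawley rats, 150–180 g. Compound given i.p., then a challenge dose of pilocarpine at 0 min or at 30 min. Outcome scored as protection or no protection from seizures (protected/tested), with body weight change recorded.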

Mus musculus [4] = assay: Anticonvulsant activity in albino Carworth Farms No.1 mouse assessed as protection against subcutaneous metrazol-induced seizure at 300 mg/kg, ip after 0.5 hrs; type: functional, organism-based; design: dose 300 mg/kg
In short: (§2)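 Mouse scMET test. Compound given i.p. (30, 100 or 300 mg/kg) in 0.5% methylcellulose. Pentylenetetrazole 85 mg/kg (CD97) given s.c. at 0.5 or 4 h, then mice observed for 30 min. Protection is absence of clonic spasms; scored as protected/tested.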

Mus musculus [5] = assay: Anticonvulsant activity in albino Carworth Farms No.1 mouse assessed as protection against maximal electroshock-induced seizure at 30 mg/kg, ip after 0.5 hrs; type: functional, organism-based; design: dose 30 mg/kg
In short: (§3)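 Mouse MES test with compound given i.p. (30, 100 or 300 mg/kg) in 0.5% methylcellulose; tested at 0.5 and 4 h. Corneal stimulus of 50 mA at 60 Hz for 0.2 s, electrodes primed with 0.5% butacaine in 0.9% NaCl. Protection is abolition of hindlimb tonic extension; scored as protected/tested.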

Rattus norvegicus [6] = assay: Anticonvulsant activity in po dosed albino Sprague-Dawley rat assessed as time needs to show peak effect for protection against maximal electroshock-induced seizure after 0.25 hrs; type: functional
In short: (§4)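 Rats dosed orally, compound in 0.5% methylcellulose. MES at 150 mA, 60 Hz, 0.2 s; scMET with pentylenetetrazole 70 mg/kg s.c. plus 30 min observation; rotorod for toxicity.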

Mus musculus [7] = assay: Anticonvulsant activity in albino Carworth Farms No.1 mouse assessed as protection against electric-current for 3 secs-induced seizure at 100 mg/kg, ip after 0.25 hrs by 6Hz minimal clonic seizure test; type: functional, organism-based; design: dose 100 mg/kg; in short: as §1
Mus musculus [8] = assay: Anticonvulsant activity in albino Carworth Farms No.1 mouse assessed as protection against electric-current for 3 secs-induced seizure at 75 mg/kg, ip after 2 hrs by 6Hz minimal clonic seizure test; type: functional, organism-based; design: dose 75 mg/kg; in short: as §1
Mus musculus [9] = assay: Anticonvulsant activity in albino Carworth Farms No.1 mouse assessed as protection against electric-current for 3 secs-induced seizure at 75 mg/kg, ip after 0.25 hrs by 6Hz minimal clonic seizure test; type: functional, organism-based; design: dose 75 mg/kg; in short: as §1
Mus musculus [10] = assay: Anticonvulsant activity in albino Carworth Farms No.1 mouse assessed as protection against subcutaneous metrazol-induced seizure at 30 mg/kg, ip after 0.5 hrs; type: functional, organism-based; design: dose 30 mg/kg; in short: as §2
Mus musculus [11] = assay: Toxicity in albino Carworth Farms No.1 mouse assessed as sedation at 300 mg/kg, ip after 0.5 hrs by rotarod test; type: organism-based; design: dose 300 mg/kg, route intraperitoneal; conditions: in vivo
In short: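 Mice (18–25 g) were given 30, 100 or 300 mg/kg i.p. in 0.5% (v/v) aqueous methylcellulose. Neurotoxicity was checked on a 6 r.p.m. rotorod 30 min and 4 h after dosing and scored as inability to keep equilibrium. Death following tonic extension and sedation were recorded as observations (number of animals/number tested).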

Mus musculus [12] = assay: Anticonvulsant activity in albino Carworth Farms No.1 mouse assessed as protection against subcutaneous metrazol-induced seizure at 300 mg/kg, ip after 4 hrs; type: functional, organism-based; design: dose 300 mg/kg; in short: as §2
Rattus norvegicus [13] = organism: Rattus norvegicus; assay: Protective index, ratio of TD50 for albino Sprague-Dawley rat to ED50 for albino Sprague-Dawley rat by maximal electroshock-induced seizure test; type: functional
Mus musculus [14] = assay: Neurotoxicity in albino Carworth Farms No.1 mouse assessed as motor impairment at 100 mg/kg, ip after 0.5 hrs by rotarod test; type: toxicity, organism-based; design: dose 100 mg/kg, route intraperitoneal; conditions: in vivo
In short: (§5)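 Rotorod neurotoxicity in mice at 6 r.p.m. Compound given i.p. (30, 100, 300 mg/kg) in 0.5% methylcellulose; tested at 30 min and 4 h. Impairment is inability to keep equilibrium on the rod for a given time; scored as impaired/tested.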

Mus musculus [15] = assay: Anticonvulsant activity in albino Carworth Farms No.1 mouse assessed as protection against subcutaneous metrazol-induced seizure at 100 mg/kg, ip after 4 hrs; type: functional, organism-based; design: dose 100 mg/kg; in short: as §2
Mus musculus [16] = assay: Anticonvulsant activity in ip dosed albino Carworth Farms No.1 mouse assessed as protection against electric-current for 3 secs-induced seizure after 0.25 hrs by 6Hz minimal clonic seizure test; type: functional; conditions: albino Carworth Farms No.1, ip
Mus musculus [17] = assay: Anticonvulsant activity in albino Carworth Farms No.1 mouse assessed as protection against maximal electroshock-induced seizure at 300 mg/kg, ip after 4 hrs; type: functional, organism-based; design: dose 300 mg/kg; in short: as §3
Mus musculus [18] = assay: Anticonvulsant activity in albino Carworth Farms No.1 mouse assessed as protection against maximal electroshock-induced seizure at 30 mg/kg, ip after 4 hrs; type: functional, organism-based; design: dose 30 mg/kg; in short: as §3
Mus musculus [19] = assay: Anticonvulsant activity in albino Carworth Farms No.1 mouse assessed as protection against maximal electroshock-induced seizure at 100 mg/kg, ip after 0.5 hrs; type: functional, organism-based; design: dose 100 mg/kg; in short: as §3
Rattus norvegicus [20] = assay: Anticonvulsant activity in po dosed albino Sprague-Dawley rat assessed as protection against subcutaneous metrazol-induced seizure after 0.25 hrs; type: functional; in short: as §4
Mus musculus [21] = assay: Anticonvulsant activity in ip dosed albino Carworth Farms No.1 mouse assessed as protection against maximal electroshock-induced seizure after 0.25 hrs; type: functional; conditions: albino Carworth Farms No.1, ip
In short: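 Mouse quantification at the time of peak effect, compound given i.p. in 0.5% methylcellulose. Groups of at least eight mice received varied doses until at least two points fell between 100 and 0% response. ED50 (MES, scMET) and TD50 (rotorod) with 95% CI by probit analysis (Finney). PI = TD50/ED50 MES.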

Mus musculus [22] = assay: Neurotoxicity in albino Carworth Farms No.1 mouse assessed as motor impairment at 30 mg/kg, ip after 0.5 hrs by rotarod test; type: toxicity, organism-based; design: dose 30 mg/kg, route intraperitoneal; conditions: in vivo; in short: as §5
Rattus norvegicus [23] = organism: Rattus norvegicus; assay: Inhibition of voltage-gated sodium channel in Wistar rat cerebral prefrontal coronal slices assessed as decrease of 10 Hz current-induced current amplitude at 10 to 100 uM after 5 mins by whole cell voltage clamp method
In short: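 Na+ currents recorded by whole-cell voltage clamp in dispersed mPFC cells from coronal prefrontal slices of 3-week-old male Wistar rats. TEA-based bath, pH 7.4. Trains of 100 pulses at 10 Hz, each a step to -20 mV after a -100 mV prepulse. Amplitude decline over the train compared between control and 5 min compound application; n = 3.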

Which Activity (Mus musculus [1]) does the source give for `O=C1NC(=O)[C@@H]2CCCN2[C@H]1c1ccccc1` here?
Its Activity is “inactive”.

What about the Activity (Rattus norvegicus [2]) of the same compound?
Its Activity is 12.5 g.

What about the Activity (Rattus norvegicus [3]) of the same compound?
Its Activity is “Active”.

What about the Activity (Mus musculus [4]) of the same compound?
The Activity was “inactive”.

What about the Activity (Mus musculus [5]) of the same compound?
The Activity was “inactive”.

And the Time (Rattus norvegicus [6])?
Its Time is 0.25 h.

What about the Activity (Mus musculus [7]) of the same compound?
The Activity was “Active”.

What about the Activity (Mus musculus [8]) of the same compound?
Its Activity is “inactive”.

And the Activity (Mus musculus [9])?
The Activity was “Active”.

What about the Activity (Mus musculus [10]) of the same compound?
Its Activity is “inactive”.

And the Activity (Mus musculus [11])?
Its Activity is “Toxic”.

And the Activity (Mus musculus [12])?
Its Activity is “inactive”.

What about the “Ratio TD50/ED50” value (Rattus norvegicus [13]) of the same compound?
The value was >12.6.

What about the Activity (Mus musculus [14]) of the same compound?
The Activity was “Non-toxic”.

What about the Activity (Mus musculus [15]) of the same compound?
The Activity was “inactive”.

What about the ED50 (Mus musculus [16]) of the same compound?
The ED50 was 9.93 mg/kg.

And the Activity (Mus musculus [17])?
The Activity was “inactive”.

And the Activity (Mus musculus [18])?
Its Activity is “inactive”.

What about the Activity (Mus musculus [19]) of the same compound?
Its Activity is “Active”.

What about the ED50 (Rattus norvegicus [20]) of the same compound?
Its ED50 is 114 mg/kg.

And the ED50 (Mus musculus [21])?
Its ED50 is 69.5 mg/kg.

What about the Activity (Mus musculus [22]) of the same compound?
Its Activity is “Non-toxic”.

What about the inhibition (Rattus norvegicus [23]) of the same compound?
Its inhibition is “inactive”.
